According to ChEMBL document CHEMBL1146850, “Dithiocarbamic acid esters as anticancer agent. Part 1: 4-substituted-piperazine-1-carbodithioic acid 3-cyano-3,3-diphenyl-propyl esters” (Bioorg Med Chem Lett, 2006):

Assays:
[1] = test system: HL-60; test: Antiproliferative activity against human HL60 cells at 33 uM by MTT assay; type: functional
In short: (§1)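 HL-60 cells kept in RPMI-1640 with 10% FBS, penicillin 100 U/mL and streptomycin at 37 °C under humidified CO2. Exponentially growing cells seeded at 1–2.5 × 10^4 cells/mL. Compound added after 24 h, with medium-only controls. Exposure 48 h, then viable cells read by MTT at 570 nm absorbance. Screened at four concentrations, with single-concentration data given at 33.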

[2] = test system: Bel-7402; test: Antiproliferative activity against human Bel7402 cells at 33 uM by SRB assay; type: functional
In short: (§2)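 Bel-7402 cells kept in RPMI-1640 with 10% FBS, penicillin 100 U/mL and streptomycin at 37 °C under humidified CO2. Exponentially growing cells seeded at 1–2.5 × 10^4 cells/mL. Compound added 24 h later, with medium only for controls. Incubation 48 h, then viable cells counted by SRB. Screened at four concentrations, with single-concentration data given at 33.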

[3] = test system: HL-60; test: Antiproliferative activity against human HL60 cells by MTT assay; type: functional, cell-based; in short: as §1
[4] = test system: Bel-7402; test: Antiproliferative activity against human Bel7402 cells by SRB assay; type: functional, cell-based; in short: as §2
[5] = test system: H22; test: Antiproliferative activity against mouse H22 cells; type: functional
[6] = test system: Rattus norvegicus; test: Toxicity in rat at 10 g/kg after 10 days assessed as change in body weight relative to control; conditions: in vivo, 10000 mg/kg, 240 h
[7] = test system: CCRF S-180; test: Antiproliferative activity against mouse S180 cells; type: functional
[8] = test system: BGC-823; test: Antiproliferative activity against human BGC823 cells implanted in nude mouse; type: functional
[9] = test system: Rattus norvegicus; test: Toxicity in rat at 10 g/kg after 10 days; conditions: in vivo, 10000 mg/kg, 240 h

SMILES | inhibition at 33 µM [1] | inhibition at 33 µM [2] | other results
N#CC(CCSC(=S)N1CCN(S(=O)(=O)c2ccccc2)CC1)(c1ccccc1)c1ccccc1 | 0% | 0% | –
N#CC(CCSC(=S)N1CCN(c2ccc([N+](=O)[O-])cc2)CC1)(c1ccccc1)c1ccccc1 | 7.8% | 2.2% | –
COc1cccc(N2CCN(C(=S)SCCC(C#N)(c3ccccc3)c3ccccc3)CC2)c1 | 9.8% | 15.5% | –
CCOC(=O)N1CCN(C(=S)SCCC(C#N)(c2ccccc2)c2ccccc2)CC1 | 0% | 35% | –
CS(=O)(=O)N1CCN(C(=S)SCCC(C#N)(c2ccccc2)c2ccccc2)CC1 | 24.9% | 13.4% | –
N#CC(CCSC(=S)N1CCN(S(=O)(=O)c2ccc(F)cc2)CC1)(c1ccccc1)c1ccccc1 | 0% | 9.7% | –
N#CC(CCSC(=S)N1CCN(C(=O)CCCl)CC1)(c1ccccc1)c1ccccc1 | 43.3% | 22% | –
N#CC(CCSC(=S)N1CCN(CCCl)CC1)(c1ccccc1)c1ccccc1 | 53.6% | 28.7% | –
COc1ccc(S(=O)(=O)N2CCN(C(=S)SCCC(C#N)(c3ccccc3)c3ccccc3)CC2)cc1 | 1.5% | 5.4% | –
N#CC(CCSC(=S)N1CCN(Cc2ccccc2)CC1)(c1ccccc1)c1ccccc1 | 12.5% | 4.7% | –
N#CC(CCSC(=S)N1CCN(C(=O)CCBr)CC1)(c1ccccc1)c1ccccc1 | 82.2% | 23.4% | –
COc1ccccc1N1CCN(C(=S)SCCC(C#N)(c2ccccc2)c2ccccc2)CC1 | 4.8% | 0% | –
N#CC(CCSC(=S)N1CCN(c2ccccc2)CC1)(c1ccccc1)c1ccccc1 | 10.5% | 0% | –
N#CC(CCSC(=S)N1CCN(c2ccccc2F)CC1)(c1ccccc1)c1ccccc1 | 0% | 4.3% | –
CCCCCCN1CCN(C(=S)SCCC(C#N)(c2ccccc2)c2ccccc2)CC1 | 2.57% | 12.7% | –
N#CC(CCSC(=S)N1CCN(c2cccc(Cl)c2)CC1)(c1ccccc1)c1ccccc1 | 4.2% | 0% | –
N#CC(CCSC(=S)N1CCN(C(=O)c2ccco2)CC1)(c1ccccc1)c1ccccc1 | 30.4% | 17.7% | –
N#CC(CCSC(=S)N1CCN(S(=O)(=O)c2ccccc2[N+](=O)[O-])CC1)(c1ccccc1)c1ccccc1 | 0% | 0% | –
N#CC(CCSC(=S)N1CCN(S(=O)(=O)c2cccc(C(F)(F)F)c2)CC1)(c1ccccc1)c1ccccc1 | 0% | 0% | –
CN1CCN(C(=S)SCCC(C#N)(c2ccccc2)c2ccccc2)CC1 | 79% | 75.2% | IC50 [3]: 9.9 µM; IC50 [4]: 27.1 µM

SMILES | inhibition at 33 µM [1] | inhibition at 33 µM [2] | other results
N#CC(CCSC(=S)N1CCNCC1)(c1ccccc1)c1ccccc1 | 98.7% | 95.5% | IC50 [3]: 5.3 µM; IC50 [4]: 11.5 µM
N#CC(CCSC(=S)N1CCN(c2ncccn2)CC1)(c1ccccc1)c1ccccc1 | 24.2% | 33.2% | –
N#CC(CCSC(=S)N1CCN(CCO)CC1)(c1ccccc1)c1ccccc1 | 92.5% | 57.7% | IC50 [3]: 24.5 µM; IC50 [4]: 11.7 µM
N#CC(CCSC(=S)N1CCN(S(=O)(=O)c2cccc([N+](=O)[O-])c2)CC1)(c1ccccc1)c1ccccc1 | 0% | 5.5% | –
N#CC(CCSC(=S)N1CCN(Cc2ccc3c(c2)OCO3)CC1)(c1ccccc1)c1ccccc1 | 0% | 16.6% | –
N#CC(CCSC(=S)N1CCN(C(c2ccccc2)c2ccc(Cl)cc2)CC1)(c1ccccc1)c1ccccc1 (centres undefined) | 2.7% | 18% | –
CCN1CCN(C(=S)SCCC(C#N)(c2ccccc2)c2ccccc2)CC1 | -7.81% | 4.97% | –
Cc1ccc(Cl)cc1N1CCN(C(=S)SCCC(C#N)(c2ccccc2)c2ccccc2)CC1 | 0% | 14.6% | –
CS(=O)(=O)OCCC(=O)N1CCN(C(=S)SCCC(C#N)(c2ccccc2)c2ccccc2)CC1 | 0% | 1.09% | –
N#CC(CCSC(=S)N1CCN(S(=O)(=O)c2c(Cl)cccc2Cl)CC1)(c1ccccc1)c1ccccc1 | 0% | 0% | –
COc1ccc(N2CCN(C(=S)SCCC(C#N)(c3ccccc3)c3ccccc3)CC2)cc1 | 8.5% | 14.9% | –
N#CC(CCSC(=S)N1CCN(c2ccccc2Cl)CC1)(c1ccccc1)c1ccccc1 | 0% | 0% | –
N#CC(CCSC(=S)N1CCN(c2ccc(Cl)c(Cl)c2)CC1)(c1ccccc1)c1ccccc1 | 0.7% | 23.3% | –
N#CC(CCSC(=S)N1CCN(S(=O)(=O)c2ccc([N+](=O)[O-])cc2)CC1)(c1ccccc1)c1ccccc1 | 0% | 0.2% | –
N#CC(CCSC(=S)N1CCN(c2ccc(F)cc2)CC1)(c1ccccc1)c1ccccc1 | 0% | 15.9% | –
N#CC(CCSC(=S)N1CCN(c2cccc(C(F)(F)F)c2)CC1)(c1ccccc1)c1ccccc1 | 8.5% | 26.3% | –
Cc1ccccc1N1CCN(C(=S)SCCC(C#N)(c2ccccc2)c2ccccc2)CC1 | 0% | 0% | –
N#CC(CCSC(=S)N1CCN(c2ccccn2)CC1)(c1ccccc1)c1ccccc1 | 31.8% | 22.6% | –
CCCCN1CCN(C(=S)SCCC(C#N)(c2ccccc2)c2ccccc2)CC1 | -13.5% | 11% | –
CN1CCN(C(=S)SCCC(C#N)(c2ccccc2)c2ccccc2)CC1.Cl | – | – | Activity [5]: 39.3%; Activity [6]: Not Active; Activity [7]: 46.4%; Activity [8]: 18.1%; Activity [9]: Not Active
